Article PMC7396739 (Drug Design, Development and Therapy, 2020)

Assays:
[1] = rats; cited from earlier work
[2] = Crystallization inhibition of excipients; format: physicochemical; details: after 5 min
Summary of the method: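 Supersaturated stock (27 mg test compound in 5 mL 95% ethanol) added rapidly to 900 mL water, here with no excipient (control), at 37°C and 50 r/min. 5 mL samples were taken at 5–240 min and replaced with drug-free medium. Samples were filtered (0.22 µm) and assayed by HPLC (C18, acetonitrile-water 84:16, 1 mL/min, 203 nm). Run in triplicate.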

[3] = Determination of saturated solubility of ASDs in distilled water; format: physicochemical; details: 37±0.5°C, 48 h, drug:Soluplus 1:10 w/w, Figure 5A
Summary of the method: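 Solid dispersions were made by co-precipitation from anhydrous ethanol, freeze-drying from 2% ethanol (−40°C 8 h, then −45°C 24 h), or microwave (700 W, 10 min) with liquid-nitrogen quench. Products were ground and sieved (60 mesh). Excess material was shaken in 5 mL water, then filtered (0.45 µm). Concentration was measured by HPLC (C18, acetonitrile-water 84:16, 203 nm).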

C[C@@H]1CC[C@@]2(OC1)O[C@H]1C[C@H]3[C@@H]4CC=C5C[C@@H](O)CC[C@]5(C)[C@H]4CC[C@]3(C)[C@H]1[C@@H]2C [Dio, diosgenin]
absolute bioavailability [1]: about 7% | concentration of Dio in dissolution medium without excipient [2]: lower than the detection limit | solubility [3]: lower than the detection limit
